Measurements collected from several papers.
Sample: plasma

Compound	host	route	dose	setting	AUC(0-inf)
CNC(=O)c1cc(Oc2ccc(NC(=O)Nc3ccc(Cl)c(C(F)(F)F)c3)cc2)ccn1	male Sprague-Dawley rat	oral	100 mg/kg	single dose	18400 ng·h/mL
CCN(CC)Cc1ccc2cc(COC(=O)Nc3ccc(C(=O)NO)cc3)ccc2c1	male Sprague-Dawley rat	oral	10 mg/kg		8730 ng·h/mL
C[C@H]1Oc2cc(cnc2N)-c2c(nn(C)c2C#N)CN(C)C(=O)c2ccc(F)cc21	Sprague-Dawley rat	intravenous	1 mg/kg	single dose	4470 ng·h/mL
O=C1CCC(N2Cc3cc(C4CCN(Cc5ccccc5)CC4)ccc3C2=O)C(=O)N1 (stereo not drawn)	male Sprague-Dawley rat	oral	3 mg/kg		349 ng·h/mL
COc1ccc(N(Cc2csc(-c3ccccc3)n2)C(=O)CCCCCC(=O)NO)cc1	female Sprague-Dawley rat	oral	30 mg/kg		32.4 ng·h/mL
COc1cc(-c2cc(C(C)=O)n3ccccc23)c(OC)cc1Cn1ccnc1	male Sprague-Dawley rat	oral	5 mg/kg		2160 ng·h/mL
C=CC(=O)N1CCC([C@@H]2CCNc3c(C(N)=O)c(-c4ccc(Oc5ccccc5)cc4)nn32)CC1	Sprague-Dawley rat	oral	16 mg/kg		1460 ng·h/mL
C[C@@]12C[C@@]3(O)O[C@@H](O1)[C@]1(COC(=O)c4ccccc4)[C@H]3C[C@@]12O[C@@H]1O[C@H](CO)[C@@H](O)[C@H](O)[C@H]1O	male Sprague-Dawley rat	oral	80 mg/kg		4.33 ng·h/mL
CONC(=O)c1cccc2c1cc(C)n2-c1nc2c(c(NCc3ccccc3)n1)CCCN2	male Sprague-Dawley rat	oral	10 mg/kg	single dose	38.9 ng·h/mL
Cn1c(=O)c2[nH]cnc2n(C)c1=O	male Sprague-Dawley rat	intravenous	11.25 mg/kg		32700 ng·h/mL
Cc1nc(Nc2ncc(C(=O)Nc3c(C)cccc3Cl)s2)cc(N2CCN(CCO)CC2)n1	male Sprague-Dawley rat	oral	5 mg/kg	single dose	0.199 µM·h
COc1nc(-c2cccc(-c3ccccc3)c2C)ccc1CNCCNC(=O)CCCCCCCCCCC(=O)N1CCN(CCNC(=O)c2cc3c(=O)n4cccc(C)c4nc3n(CCc3cccs3)c2=N)CC1	male Sprague-Dawley rat	oral	40 mg/kg		305 ng·h/mL
CC[C@H](C)[C@H](NC(=O)[C@@H]1CCCN1C(=O)CNC(=O)[C@H](Cc1ccccc1)NC(=O)[C@H](CC(N)=O)NC(=O)[C@H](CC(N)=O)NC(=O)[C@H](CO)NC(=O)[C@H](CO)NC(=O)[C@H](Cc1c[nH]cn1)NC(=O)[C@H](CCCNC(=N)N)NC(=O)[C@H](CC(C)C)NC(=O)[C@H](Cc1ccccc1)NC(=O)[C@H](CCC(=O)O)NC(=O)[C@H](C)NC(=O)[C@H](CC(C)C)NC(=O)[C@H](CCCNC(=N)N)NC(=O)[C@H](CCC(N)=O)NC(=O)[C@@H](NC(=O)[C@H](C)NC(=O)[C@@H]1CSSC[C@H](NC(=O)[C@H](CCCCN)NC(=O)CC[C@H](NC(=O)CCCCCCCCCCCCCCCCCCC(=O)O)C(=O)O)C(=O)N[C@@H](CC(N)=O)C(=O)N[C@@H]([C@@H](C)O)C(=O)N[C@@H](C)C(=O)N[C@@H]([C@@H](C)O)C(=O)N1)[C@@H](C)O)C(=O)N[C@@H](CC(C)C)C(=O)N1CCC[C@H]1C(=O)N1CCC[C@H]1C(=O)N[C@H](C(=O)N[C@@H](CC(N)=O)C(=O)N[C@H](C(=O)NCC(=O)N[C@@H](CO)C(=O)N[C@@H](CC(N)=O)C(=O)N[C@H](C(=O)N1CCC[C@H]1C(N)=O)[C@@H](C)O)C(C)C)[C@@H](C)O	male Sprague-Dawley rat	subcutaneous	30 nmol/kg	single dose	5 µM·h
C[C@H]1[C@@H](O)O[C@@H]2O[C@@]3(C)CC[C@H]4[C@H](C)CC[C@@H]1[C@@]24OO3	male Sprague-Dawley rat	oral	10 mg/kg		271 ng·h/mL
COc1ccc(-c2coc3cc(O)cc(O)c3c2=O)cc1	rat	intravenous	2 mg/kg		683 ng·h/mL
